Laboratory results published in ChEMBL document CHEMBL1157140, “Design and synthesis of trans 2-(furan-2-yl)vinyl heteroaromatic iodides with antitumour activity” (2008).

System: MCF7
Test: Cytotoxicity against human MCF7 cells after 3 days by MTT assay
Format: functional
Settings: MCF7, 72 h
Outline: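 MCF7 cells kept in medium with heat-inactivated foetal bovine serum, 2 mM L-alanyl-L-glutamine and penicillin–streptomycin at 37 °C, 5% CO₂. Seeded at 5 × 10³ cells/0.33 cm², then dosed after 24 h at final 0.01–100. Incubated 3 days, then MTT read at 570 nm. Each point averages 8 wells; untreated cells serve as control.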

Cn1cc[n+](C)c1/C=C/c1ccc(-c2ccccc2Cl)o1
GI50: 1380 nM

Cn1cc[n+](C)c1/C=C/c1ccco1
GI50: 100000 nM

C[n+]1ccccc1/C=C/c1ccco1
GI50: 70800 nM

C(=C\c1ccco1)/c1cccc(/C=C/c2ccco2)n1
GI50: 2510 nM

C[n+]1ccccc1/C=C/c1ccc(-c2ccccc2Cl)o1
GI50: 2240 nM

COc1ccc(-c2ccc(/C=C/c3n(C)cc[n+]3C)o2)cc1Cl
GI50: 224 nM

COc1ccc(-c2ccc(/C=C/c3ccc4ccccc4[n+]3C)o2)cc1Cl
GI50: 191 nM

C[n+]1c(/C=C/c2ccc(-c3ccc(Cl)cc3[N+](=O)[O-])o2)ccc2ccccc21
GI50: 1740 nM

Cc1ccc(/C=C/c2n(C)cc[n+]2C)o1
GI50: 33100 nM

C[n+]1c(/C=C/c2ccc(Br)o2)ccc2ccccc21
GI50: 3160 nM

Cn1cc[n+](C)c1/C=C/c1ccc(Br)o1
GI50: 39800 nM

Cn1cc[n+](C)c1/C=C/c1ccc(-c2ccc(Br)cc2)o1
GI50: 617 nM

C[n+]1ccccc1/C=C/c1ccc(-c2ccc(Cl)cc2)o1
GI50: 219 nM

C[n+]1ccccc1/C=C/c1ccc(-c2cc(Cl)ccc2Cl)o1
GI50: 38 nM

Cn1cc[n+](C)c1/C=C/c1ccc(-c2ccc(Cl)cc2)o1
GI50: 631 nM

C[n+]1ccccc1/C=C/c1ccc(-c2cccc(Cl)c2)o1
GI50: 135 nM

C[n+]1ccccc1/C=C/c1ccc(-c2ccc(Cl)cc2Cl)o1
GI50: 126 nM

C[n+]1ccccc1/C=C/c1ccc(-c2ccc(Cl)c(Cl)c2)o1
GI50: 380 nM

C[n+]1ccccc1/C=C/c1ccc(Br)o1
GI50: 7940 nM

C[n+]1c(/C=C/c2ccc(-c3cccc(Cl)c3)o2)ccc2ccccc21
GI50: 57.5 nM

Cn1cc[n+](C)c1/C=C/c1ccc(-c2cc(Cl)ccc2Cl)o1
GI50: 191 nM

C[n+]1c(/C=C/c2ccc(-c3ccc(Cl)cc3)o2)ccc2ccccc21
GI50: 126 nM

Cn1cc[n+](C)c1/C=C/c1ccc(-c2cccc(Cl)c2)o1
GI50: 1740 nM

COc1ccc(-c2ccc(/C=C/c3cccc[n+]3C)o2)cc1Cl
GI50: 66.1 nM

C[n+]1ccccc1/C=C/c1ccc(-c2ccc(Br)cc2)o1
GI50: 1000 nM

C[n+]1ccccc1/C=C/c1ccc(-c2cc(C(F)(F)F)ccc2Cl)o1
GI50: 331 nM
